In brackets after ≈: the same amount, converted by molar mass.
Columns and labels:
Format in all cases: functional
[1] = test system: Escherichia coli; assay: cell growth was measured against Escherichia coli RW193 using liquid growth assay at 0h
In short: (§1)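 Overnight cultures diluted 1:500 into Luria broth containing EDDA 10 μg/mL, with or without test compound at 100 μg/mL. Turbidity read as absorbance at 650 nm (table heading) at 0, 2 and 8 h. SA240 is an iucD:Tn5 siderophore-deficient derivative of SA100. RW193 is E. coli K12 entA, fhuA-positive. AN193 is entA, fhuA-negative, lacking the ferrichrome receptor.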

[2] = test system: Shigella flexneri; assay: cell growth was measured against Shigella flexneri SA240 using liquid growth assay at 8 hr; in short: as §1
[3] = test system: Escherichia coli; assay: cell growth was measured against Escherichia coli AN193 using liquid growth assay at 8 hr; in short: as §1
[4] = test system: Salmonella; assay: Minimum inhibitory concentration was measured against salmonella 1135
In short: (§2)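 Standard agar dilution method; MICs determined externally by an industrial partner rather than in the authors' lab.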

[5] = test system: Salmonella; assay: Minimum inhibitory concentration was measured against salmonella X514; in short: as §2
[6] = test system: Escherichia coli; assay: cell growth was measured against Escherichia coli RW193 using liquid growth assay at 8 hr; in short: as §1
[7] = test system: Pseudomonas; assay: Minimum inhibitory concentration was measured against Pseudomonas X528; in short: as §2
[8] = test system: Shigella flexneri; assay: cell growth was measured against Shigella flexneri SA240 using liquid growth assay at 2 hr; in short: as §1
[9] = test system: Staphylococcus epidermidis; assay: Minimum inhibitory concentration was measured against staphylococcus epidermidis 222; in short: as §2
[10] = test system: Streptococcus pneumoniae; assay: Minimum inhibitory concentration was measured against streptococcus pneumonia PARK; in short: as §2
[11] = test system: Escherichia coli; assay: cell growth was measured against Escherichia coli AN193 using liquid growth assay at 2 hr; in short: as §1
[12] = test system: Shigella flexneri; assay: cell growth was measured against Shigella flexneri SA240 using liquid growth assay at 0h; in short: as §1
[13] = test system: Escherichia coli; assay: Minimum inhibitory concentration was measured against Escherichia coli EC14; in short: as §2
[14] = test system: Escherichia coli; assay: cell growth was measured against Escherichia coli RW193 using liquid growth assay at 2 hr; in short: as §1
[15] = test system: Escherichia coli; assay: cell growth was measured against Escherichia coli AN193 using liquid growth assay at 0h; in short: as §1
[16] = test system: Shigella flexneri; assay: The relative ability of compound to promote the growth of Shigella flexneri SA 100, a strain lacking the ability to synthesize siderophores was measured as zone stimulation at concentration of 10 mM
In short: (§3)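 S. flexneri SA100 grown overnight in Luria broth, seeded at 10^8/mL into Luria agar with EDDA (250 μg/mL). Compounds made as 10 mM aqueous stocks, diluted in water to 10, 1 or 0.1 mM. 10 μL applied on sterile paper disks. Incubated 37 °C, 18 h; diameters of growth-stimulation zones measured in mm.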

[17] = test system: Shigella flexneri; assay: The relative ability of compound to promote the growth of Shigella flexneri SA 100, a strain lacking the ability to synthesize siderophores was measured as zone stimulation at concentration of 1 mM; in short: as §3
[18] = test system: Shigella flexneri; assay: The relative ability of compound to promote the growth of Shigella flexneri SA 100, a strain lacking the ability to synthesize siderophores was measured as zone stimulation at concentration of 0.1 mM; in short: as §3

Structure (SMILES)	Cell growth [1]	Cell growth [2]	Cell growth [3]	MIC [4]	MIC [5]	Cell growth [6]	MIC [7]	Cell growth [8]	MIC [9]	MIC [10]	Cell growth [11]	Cell growth [12]	MIC [13]	Cell growth [14]	Cell growth [15]	Zone of stimulation [16]	Zone of stimulation [17]	Zone of stimulation [18]
CC(=O)N(O)CCC[C@H](NC(=O)[C@H](CCCN(O)C(C)=O)NC(=O)[C@@H](N)CCCN(O)C(C)=O)C(=O)N[C@@H](C(=O)NC1C(=O)N2C(C(=O)O)=C(Cl)CC[C@H]12)c1ccc(O)cc1 (some centres undefined)	0.001	0.974	0.691	> 64 µg/mL	0.06 µg/mL (≈ 0.068 µM)	1.59	> 128 µg/mL	0.107	> 128 µg/mL	> 64 µg/mL	0.019	0.001	> 32 µg/mL	0.347	0.001	–	–	–
CC(=O)N(O)CCC[C@H](NC(=O)[C@H](CCCN(O)C(C)=O)NC(=O)[C@@H](N)CCCN(O)C(C)=O)C(=O)N[C@@H](C(=O)NC1C(=O)N(OCC(=O)O)[C@H]1C)c1ccc(O)cc1 (some centres undefined)	–	–	–	–	–	–	–	–	–	–	–	–	–	–	–	31 mm	16 mm	0 mm
CC(=O)N(O)CCC[C@H](NC(=O)[C@H](CCCN(O)C(C)=O)NC(=O)[C@@H](N)CCCN(O)C(C)=O)C(=O)N[C@@H](C(=O)NC1C(=O)N2C(C(=O)O)=C(Cl)CC[C@H]12)c1ccccc1 (some centres undefined)	–	–	–	> 128 µg/mL	0.125 µg/mL (≈ 0.144 µM)	–	> 128 µg/mL	–	> 128 µg/mL	> 64 µg/mL	–	–	> 64 µg/mL	–	–	–	–	–
CC(=O)N(O)CCC[C@H](NC(=O)[C@H](CCCN(O)C(C)=O)NC(=O)[C@@H](N)CCCN(O)C(C)=O)C(=O)N[C@@H](C(=O)NC1C(=O)N(OCC(=O)O)[C@H]1C)c1ccccc1 (some centres undefined)	–	–	–	–	–	–	–	–	–	–	–	–	–	–	–	28 mm	12 mm	0 mm
N[C@@H](C(=O)N[C@@H]1C(=O)N2C(C(=O)O)=C(Cl)CS[C@H]12)c1ccccc1.O [CEFACLOR]	–	–	–	1 µg/mL	0.25 µg/mL	–	> 128 µg/mL	–	2 µg/mL	0.5 µg/mL	–	–	1 µg/mL	–	–	–	–	–
N[C@@H](C(=O)N[C@@H]1C(=O)N2C(C(=O)O)=C(Cl)CC[C@H]12)c1ccccc1 [LORACARBEF ANHYDROUS]	–	–	–	0.5 µg/mL (≈ 1.43 µM)	0.25 µg/mL (≈ 0.715 µM)	–	> 128 µg/mL	–	2 µg/mL (≈ 5.72 µM)	1 µg/mL (≈ 2.86 µM)	–	–	0.5 µg/mL (≈ 1.43 µM)	–	–	–	–	–

Reference: ChEMBL document CHEMBL1125647, “Synthesis and siderophore and antibacterial activity of N5-acetyl-N5-hydroxy-L-ornithine-derived siderophore-beta-lactam conjugates: iron-transport-mediated drug delivery” (1991)
